Assay results pooled from the literature.
Protocols differ between the studies behind these lines.
PIKFYVE: 1-phosphatidylinositol 3-phosphate 5-kinase (PIKFYVE, Homo sapiens, UniProt Q9Y2I7)
KDR: Vascular endothelial growth factor receptor 2 (KDR, Homo sapiens, UniProt P35968)
PADI1: Protein-arginine deiminase type-1 (PADI1, Homo sapiens, UniProt Q9ULC6)
CDK16: Cyclin-dependent kinase 16 (CDK16, Homo sapiens, UniProt Q00536)
ATAD2 bromodomain: ATPase family AAA domain-containing protein 2, bromodomain (ATAD2, Homo sapiens, UniProt Q6PL18)

Structure (SMILES) | target | test | test system | conditions | endpoint | result
Nc1ncnc2occ(-c3ccc(NC(=O)Nc4cc(C(F)(F)F)ccc4F)cc3)c12 | PIKFYVE | cell-free assay | – | 20 µM | remaining signal | 19%
COc1ccc(NC(=O)c2c(Nc3ccccc3)sc(C(=O)NN=Cc3cc(OC)c(OC)c(OC)c3)c2NC(C)=O)cc1 | KDR | enzyme activity, inhibitor | – | 10 nM | remaining activity | 100%
N=C(CCl)NCCC[C@H](NC(=O)c1ccccc1)c1nn[nH]n1 | PADI1 | enzyme activity, inhibitor | – | – | kinact/KI | 110 M⁻¹ s⁻¹
COc1ccc(NC(=O)c2c(Nc3ccccc3)sc(C#N)c2NC(=O)CNc2ccc([N+](=O)[O-])cc2)cc1 | KDR | enzyme activity, inhibitor | – | 1 µM | remaining activity | 79.1%
CC(C)(C)n1nnc([C@H](CCCNC(=N)CCl)NC(=O)c2ccc(-c3ccccc3)cc2)n1 | PADI1 | enzyme activity, inhibitor | – | – | kinact/KI | 46.2 M⁻¹ s⁻¹
Cn1c2c(Cl)c(Cl)ccc2c2cc[nH]c(=O)c21 | CDK16 | thermal stability, DSF | – | 10 µM | ΔTm | 0 °C
Cc1cc2c(cc1N1C(=O)c3cccc4c(Cl)ccc(c34)C1=O)n(C)c(=O)n2C | ATAD2 bromodomain | thermal stability, DSF | – | 10 µM | ΔTm | 0 °C
N=C(CF)NCCC[C@H](NC(=O)c1ccccc1C(=O)O)c1nn[nH]n1 | PADI1 | enzyme activity, inhibitor | – | – | kinact/KI | 1360 M⁻¹ s⁻¹
Cn1c2c(c3ccc(Cl)c(Cl)c31)C(C#N)C1(CCNCC1)NC2=O (racemic) | CDK16 | thermal stability, DSF | – | 10 µM | ΔTm | 2.6 °C
COc1ccc(NC(=O)c2c(Nc3ccccc3)sc(C(=O)NN=Cc3ccc(Cl)cc3)c2NC(C)=O)cc1 | KDR | enzyme activity, inhibitor | – | 1 µM | remaining activity | 83.7%
CC(C)(C)n1nnc([C@H](CCCNC(=N)CF)NC(=O)c2ccccc2C(=O)O)n1 | PADI1 | enzyme activity, inhibitor | – | – | kinact/KI | 1670 M⁻¹ s⁻¹
COc1ccc(NC(=O)c2c(Nc3ccccc3)sc(C#N)c2NC(=O)CNc2ccc(Br)cc2)cc1 | KDR | enzyme activity, inhibitor | – | 0.1 µM | remaining activity | 66.2%
CC(C)(C)n1nnc([C@H](CCCNC(=N)CCl)NC(=O)c2ccccc2C(=O)O)n1 | PADI1 | enzyme activity, inhibitor | – | – | kinact/KI | 2700 M⁻¹ s⁻¹
NCCCC[C@H](NC(=O)[C@@H]1CCCN1C(=O)[C@@H]1CSSC[C@H](N)C(=O)N[C@@H](Cc2ccc(O)cc2)C(=O)N[C@@H](Cc2ccccc2)C(=O)N[C@@H](CCC(N)=O)C(=O)N[C@@H](CC(N)=O)C(=O)N1)C(=O)NCC(N)=O | Vasopressin V1a receptor (AVPR1A, Homo sapiens, UniProt P37288) | calcium signal, agonist | CHO-S | – | Emax | ~100%
COc1ccc(NC(=O)c2c(Nc3ccccc3)sc(C(=O)NN=Cc3ccc(OC)c(O)c3)c2NC(C)=O)cc1 | KDR | enzyme activity, inhibitor | – | 1 µM | remaining activity | 63.2%
CCC1(CC)NC(=O)c2c(c3ccc(Cl)c(Cl)c3n2C)C1C#N (stereo not shown) | CDK16 | thermal stability, DSF | – | 10 µM | ΔTm | 0.3 °C
COc1ccc(NC(=O)c2c(Nc3ccccc3)sc(C#N)c2NC(=O)CNc2ccc(Cl)cc2)cc1 | KDR | enzyme activity, inhibitor | – | 10 µM | remaining activity | 29.6%
C[C@@H]1CN(c2c(F)c(N)c3c(=O)c(C(=O)O)cn(C4CC4)c3c2F)C[C@H](C)N1 | Glycogen synthase kinase-3 beta (GSK3B, Homo sapiens, UniProt P49841) | enzyme activity, inhibitor, ADP detection | – | 100 µM | inhibition | 14%
CN(C)C1CCN(CC#Cc2nn(C3CCCC3)c3nc(NCc4ccccc4)ncc23)C1 (stereo not shown) | cGMP-dependent protein kinase 2 (PRKG2, Homo sapiens, UniProt Q13237) | enzyme activity, inhibitor, FRET | – | 0.1 µM | inhibition | 7%
C[S+]([O-])c1ccc(-c2nc(-c3ccncc3)c(-c3ccc(F)cc3)[nH]2)cc1 (stereo not shown) | ATAD2 bromodomain | thermal stability, DSF | – | 10 µM | ΔTm | -1.47 °C
CC(=O)NCCc1c[nH]c2ccc(O)cc12 | Sulfotransferase 1C4 (SULT1C4, Homo sapiens, UniProt O75897) | enzyme activity, substrate | – | pH 7 | Km | 45.7 µM
Cc1ccc(C(=O)NCc2ccsc2)cc1C#Cc1cn(C(C)C)c2ncnc(N)c12 | [Pyruvate dehydrogenase (acetyl-transferring)] kinase isozyme 2, mitochondrial (PDK2, Homo sapiens, UniProt Q15119) | enzyme activity, inhibitor | – | 1 µM | activity vs control | 91%
COc1ccc(C=NNC(=O)c2sc(Nc3ccccc3)c(C(=O)Nc3ccc(OC)cc3)c2NC(C)=O)cc1 | KDR | enzyme activity, inhibitor | – | 10 µM | remaining activity | 48.6%
CC(C)(C)n1nnc([C@H](CCCNC(=N)CF)NC(=O)c2ccccc2)n1 | PADI1 | enzyme activity, inhibitor | – | – | kinact/KI | 26.6 M⁻¹ s⁻¹
Cc1ccc(C(=O)Nc2ccc(CN3CCN(C)CC3)c(C(F)(F)F)c2)cc1C#Cc1cnc2cccnn12 | PIKFYVE | cell-free assay | – | 23.5 nM | remaining signal | 100%
